Measurements: ChEMBL document CHEMBL1828552, “Synthesis and studies of novel 2-(4-cyano-3-trifluoromethylphenyl amino)-4-(quinoline-4-yloxy)-6-(piperazinyl/piperidinyl)-s-triazines as potential antimicrobial, antimycobacterial and anticancer agents” (2011)
In brackets after ≈: the same amount, converted by molar mass.

How the values were obtained:
Klebsiella pneumoniae [1] = experiment: Antibacterial activity against 10^5 CFU/mL Klebsiella pneumoniae MTCC 109 after 24 hrs by disc diffusion technique; format: functional
In short: (§1)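 Disc diffusion on Mueller–Hinton agar poured 5 mm deep. The surface was swabbed with a 10⁵ CFU/mL […] suspension. Filter-paper discs 6.25 mm in diameter were soaked in compound in DMSO and placed on the agar. Plates were incubated 24 h at 37 ± 1 °C, and the inhibition zone was measured in mm. A DMSO disc served as blank.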

Shigella flexneri [2] = experiment: Antibacterial activity against 10^5 CFU/mL Shigella flexneri MTCC 1457 after 24 hrs by agar streak dilution method; format: functional; details: MTCC 1457, 24 h
In short: (§2)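 Agar streak dilution. Stock 100 µg/mL in DMSO; graded amounts were mixed into molten nutrient agar and poured at 4–5 mm depth. Plates carried serial dilutions over […]. About 10⁵ CFU/mL of each bacterium was applied, and plates were incubated at 37 ± 1 °C for 24 h. MIC was read from the dilution series.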

Aspergillus fumigatus [3] = experiment: Antifungal activity against 10^5 CFU/mL Aspergillus fumigatus MTCC 343 after 48 hrs by disc diffusion technique; format: functional
Klebsiella pneumoniae [4] = experiment: Antibacterial activity against 10^5 CFU/mL Klebsiella pneumoniae MTCC 109 after 24 hrs by agar streak dilution method; format: functional; details: MTCC 109, 24 h; in short: as §2
Escherichia coli [5] = experiment: Antibacterial activity against 10^5 CFU/mL Escherichia coli MTCC 739 after 24 hrs by agar streak dilution method; format: functional; details: MTCC 739, 24 h; in short: as §2
Proteus vulgaris [6] = experiment: Antibacterial activity against 10^5 CFU/mL Proteus vulgaris MTCC 1771 after 24 hrs by agar streak dilution method; format: functional; details: MTCC 1771, 24 h; in short: as §2
Shigella flexneri [7] = experiment: Antibacterial activity against 10^5 CFU/mL Shigella flexneri MTCC 1457 after 24 hrs by disc diffusion technique; format: functional; in short: as §1
Staphylococcus aureus [8] = experiment: Antibacterial activity against 10^5 CFU/mL Staphylococcus aureus MTCC 96 after 24 hrs by agar streak dilution method; format: functional; details: MTCC 96, 24 h; in short: as §2
Staphylococcus aureus [9] = experiment: Antibacterial activity against 10^5 CFU/mL Staphylococcus aureus MTCC 96 after 24 hrs by disc diffusion technique; format: functional; in short: as §1
Salmonella typhi [10] = experiment: Antibacterial activity against 10^5 CFU/mL Salmonella typhi MTCC 733 after 24 hrs by agar streak dilution method; format: functional, Salmonella enterica subsp. enterica serovar Typhi; details: Salmonella enterica, MTCC 733, 24 h
Aspergillus niger [11] = experiment: Antifungal activity against 10^5 CFU/mL Aspergillus niger MTCC 282 after 48 hrs by agar streak dilution method; format: functional; details: MTCC 282, 48 h
In short: (§3)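 Agar streak dilution for fungi. Stock 100 µg/mL in DMSO; graded amounts were mixed into molten Sabouraud dextrose agar and poured at 4–5 mm depth. Serial dilutions ran over […]. About 10⁵ CFU/mL inoculum was applied, with incubation at 37 ± 1 °C for 48 h. MIC was read from the dilution series.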

Candida albicans [12] = experiment: Antifungal activity against 10^5 CFU/mL Candida albicans MTCC 183 after 48 hrs by disc diffusion technique; format: functional
Bacillus cereus [13] = experiment: Antibacterial activity against 10^5 CFU/mL Bacillus cereus MTCC 619 after 24 hrs by disc diffusion technique; format: functional; in short: as §1
Candida albicans [14] = experiment: Antifungal activity against 10^5 CFU/mL Candida albicans MTCC 183 after 48 hrs by agar streak dilution method; format: functional; details: MTCC 183, 48 h; in short: as §3
Bacillus cereus [15] = experiment: Antibacterial activity against 10^5 CFU/mL Bacillus cereus MTCC 619 after 24 hrs by agar streak dilution method; format: functional; details: MTCC 619, 24 h; in short: as §2
Aspergillus clavatus [16] = experiment: Antifungal activity against 10^5 CFU/mL Aspergillus clavatus MTCC 1323 after 48 hrs by agar streak dilution method; format: functional; details: MTCC 1323, 48 h; in short: as §3
Pseudomonas aeruginosa [17] = experiment: Antibacterial activity against 10^5 CFU/mL Pseudomonas aeruginosa MTCC 741 after 24 hrs by disc diffusion technique; format: functional; in short: as §1
Aspergillus fumigatus [18] = experiment: Antifungal activity against 10^5 CFU/mL Aspergillus fumigatus MTCC 343 after 48 hrs by agar streak dilution method; format: functional; details: MTCC 343, 48 h; in short: as §3
Pseudomonas aeruginosa [19] = experiment: Antibacterial activity against 10^5 CFU/mL Pseudomonas aeruginosa MTCC 741 after 24 hrs by agar streak dilution method; format: functional; details: MTCC 741, 24 h; in short: as §2
Proteus vulgaris [20] = experiment: Antibacterial activity against 10^5 CFU/mL Proteus vulgaris MTCC 1771 after 24 hrs by disc diffusion technique; format: functional; in short: as §1
Salmonella typhi [21] = experiment: Antibacterial activity against 10^5 CFU/mL Salmonella typhi MTCC 733 after 24 hrs by disc diffusion technique; format: functional, Salmonella enterica subsp. enterica serovar Typhi
In short: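 Disc diffusion. Mueller-Hinton agar autoclaved 120 °C 30 min, poured 5 mm deep. Surface swabbed with 10⁵ CFU/mL suspension […]. 6.25 mm filter-paper discs soaked in compound in DMSO; DMSO-only disc as blank. Incubated 37 ± 1 °C, 24 h for bacteria or 48 h for fungi. Ciprofloxacin and ketoconazole discs as reference drugs. Inhibition zone measured in mm.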

Aspergillus clavatus [22] = experiment: Antifungal activity against 10^5 CFU/mL Aspergillus clavatus MTCC 1323 after 48 hrs by disc diffusion technique; format: functional
Aspergillus niger [23] = experiment: Antifungal activity against 10^5 CFU/mL Aspergillus niger MTCC 282 after 48 hrs by disc diffusion technique; format: functional
Escherichia coli [24] = experiment: Antibacterial activity against 10^5 CFU/mL Escherichia coli MTCC 739 after 24 hrs by disc diffusion technique; format: functional; in short: as §1
DU-145 = experiment: Cytotoxicity against […] human DU145 cells after 48 hrs by SRB assay; format: functional; details: DU-145, 48 h
In short: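 SRB assay in DU-145 cells grown in RPMI 1640 with 10% FBS and 2 mM L-glutamine. Cells were plated and held 24 h before addition of four 10-fold concentrations. After 48 h, cells were TCA-fixed, stained with 0.4% SRB and read at 540 nm. GI50, TGI and LC50 were derived against time-zero and control wells; each value is the mean of three experiments.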

Compound	inhibition zone (IZ) (Klebsiella pneumoniae [1]) [mm]	MIC (Shigella flexneri [2]) [µg/mL]	inhibition zone (IZ) (Aspergillus fumigatus [3]) [mm]	MIC (Klebsiella pneumoniae [4]) [µg/mL]	MIC (Escherichia coli [5]) [µg/mL]	MIC (Proteus vulgaris [6]) [µg/mL]	inhibition zone (IZ) (Shigella flexneri [7]) [mm]	MIC (Staphylococcus aureus [8]) [µg/mL]	inhibition zone (IZ) (Staphylococcus aureus [9]) [mm]	MIC (Salmonella typhi [10]) [µg/mL]	MIC (Aspergillus niger [11]) [µg/mL]	inhibition zone (IZ) (Candida albicans [12]) [mm]	inhibition zone (IZ) (Bacillus cereus [13]) [mm]	MIC (Candida albicans [14]) [µg/mL]	MIC (Bacillus cereus [15]) [µg/mL]	MIC (Aspergillus clavatus [16]) [µg/mL]	inhibition zone (IZ) (Pseudomonas aeruginosa [17]) [mm]	MIC (Aspergillus fumigatus [18]) [µg/mL]	MIC (Pseudomonas aeruginosa [19]) [µg/mL]	inhibition zone (IZ) (Proteus vulgaris [20]) [mm]	also measured
N#Cc1ccc(Nc2nc(Oc3ccnc4ccccc34)nc(N3CCN(c4ncccn4)CC3)n2)cc1C(F)(F)F	17	100 (≈ 175 µM)	13	100 (≈ 175 µM)	100 (≈ 175 µM)	100 (≈ 175 µM)	17	100 (≈ 175 µM)	21	100 (≈ 175 µM)	100 (≈ 175 µM)	13	21	100 (≈ 175 µM)	50 (≈ 87.6 µM)	100 (≈ 175 µM)	16	100 (≈ 175 µM)	100 (≈ 175 µM)	18	inhibition zone (IZ) (Salmonella typhi [21]): 16 mm; inhibition zone (IZ) (Aspergillus clavatus [22]): 11 mm; inhibition zone (IZ) (Aspergillus niger [23]): 11 mm; inhibition zone (IZ) (Escherichia coli [24]): 18 mm; GI50 (DU-145): 85.2 µM; LC50 (concentration giving 50% net cell kill relative to time zero) (DU-145): > 100 µM; TGI (DU-145): > 100 µM
N#Cc1ccc(Nc2nc(Oc3ccnc4ccccc34)nc(N3CCN(C(c4ccccc4)c4ccc(Cl)cc4)CC3)n2)cc1C(F)(F)F (stereo not drawn)	25	25 (≈ 36.1 µM)	26	12.5 (≈ 18 µM)	50 (≈ 72.1 µM)	6.25 (≈ 9.02 µM)	22	12.5 (≈ 18 µM)	25	25 (≈ 36.1 µM)	25 (≈ 36.1 µM)	25	25	25 (≈ 36.1 µM)	12.5 (≈ 18 µM)	50 (≈ 72.1 µM)	24	25 (≈ 36.1 µM)	12.5 (≈ 18 µM)	27	inhibition zone (IZ) (Salmonella typhi [21]): 25 mm; inhibition zone (IZ) (Aspergillus clavatus [22]): 25 mm; inhibition zone (IZ) (Aspergillus niger [23]): 25 mm; inhibition zone (IZ) (Escherichia coli [24]): 23 mm; GI50 (DU-145): > 100 µM; LC50 (concentration giving 50% net cell kill relative to time zero) (DU-145): > 100 µM; TGI (DU-145): > 100 µM
CCN1CCN(c2nc(Nc3ccc(C#N)c(C(F)(F)F)c3)nc(Oc3ccnc4ccccc34)n2)CC1	<10	100 (≈ 192 µM)	<10	100 (≈ 192 µM)	100 (≈ 192 µM)	100 (≈ 192 µM)	13	100 (≈ 192 µM)	13	100 (≈ 192 µM)	100 (≈ 192 µM)	12	14	100 (≈ 192 µM)	100 (≈ 192 µM)	100 (≈ 192 µM)	16	100 (≈ 192 µM)	100 (≈ 192 µM)	<10	inhibition zone (IZ) (Salmonella typhi [21]): 15 mm; inhibition zone (IZ) (Aspergillus clavatus [22]): <10 mm; inhibition zone (IZ) (Aspergillus niger [23]): <10 mm; inhibition zone (IZ) (Escherichia coli [24]): 13 mm; GI50 (DU-145): 86.6 µM; LC50 (concentration giving 50% net cell kill relative to time zero) (DU-145): > 100 µM; TGI (DU-145): > 100 µM
N#Cc1ccc(Nc2nc(Oc3ccnc4ccccc34)nc(N3CCN(c4ccccc4)CC3)n2)cc1C(F)(F)F	<10	100 (≈ 176 µM)	<10	100 (≈ 176 µM)	100 (≈ 176 µM)	100 (≈ 176 µM)	<10	100 (≈ 176 µM)	14	100 (≈ 176 µM)	100 (≈ 176 µM)	<10	<10	100 (≈ 176 µM)	100 (≈ 176 µM)	100 (≈ 176 µM)	<10	100 (≈ 176 µM)	100 (≈ 176 µM)	14	inhibition zone (IZ) (Salmonella typhi [21]): 13 mm; inhibition zone (IZ) (Aspergillus clavatus [22]): <10 mm; inhibition zone (IZ) (Aspergillus niger [23]): <10 mm; inhibition zone (IZ) (Escherichia coli [24]): <10 mm; GI50 (DU-145): > 100 µM; LC50 (concentration giving 50% net cell kill relative to time zero) (DU-145): > 100 µM; TGI (DU-145): > 100 µM
